HUVEC inhibit: blocks proliferation of human endothelial cells. HUVEC proliferation, CellTiter-Glo luminescence, 72 h; hits give low values. viability, % at 10 µM (by protocol). hit rate 1.1% among 86,000;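 active = viability at or below 30%; inactive = viability above 30%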;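 also: 100% = median luminescence of DMSO-only cell control wells on each plate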
PTEN del growth: suppresses growth of cells with PTEN deletion; AID 827; HCT116 PTEN-null viability, CellTiter-Glo, 60 h; hits give low values; hit rate 1.2% among 140,000; viability, % at 10 µM;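 active = viability at or below a set limit, 4 SD under the median of all tested compounds, cut at about 3.7% in these data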;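 also: PTEN knockout HCT116 line with beta catenin targeted HCT116 as companion control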
Fibroblast inh: blocks proliferation of human lung fibroblasts. LL 47 human lung fibroblast viability, ATP luminescence; hits give low values. viability, % at 10 µM. hit rate 1.1% among 85,000. AID 719;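 active = viability at or below 50% in the single dose screen; inactive = viability above 50%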;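 also: compound exposure lasted 72 h before the ATP readout; 100% = median luminescence of untreated cell-only wells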
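test system = LL 47 human lung fibroblasts | amount = 1,150 fibroblasts seeded per well | medium = 15% FBS in IMEM | times = overnight cell rest, 72 h compound treatment at 37 °C | measured by = CellTiter-Glo luminescence measuring cellular ATP | read-out = viability percentage against median untreated-cell control | benchmarks = cell-only wells, no compound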
HCT116 bCat-KO: beta-catenin-lacking colon tumor cell growth suppression; HCT116 beta-catenin knockout viability, CellTiter-Glo, 60 h; hits give low values; viability, % at 10 µM; hit rate 1.5% among 140,000; AID 818;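 active = viability at or under a set limit, the compound median less 4 SD, cut at about 6% in these data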;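 also: 0% = Hyamine 1622 control at 20 µM and 100% = untreated cell control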
H69AR growth 86K: growth inhibitors of human H69AR lung tumor cells; H69AR lung tumor viability, ATP luminescence, 72 h; hits give low values; viability, % at 10 µM; hit rate 6% among 85,000; AID 598;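 active = viability at or below 40%; inactive = viability above 40%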;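 also: multidrug resistant small cell line overexpressing MRP-1 efflux transporter; 100% = mean luminescence of untreated control wells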
* marks the source's active call; other numbers are inactive results; . = not tested or not shown. Shown is part of a subset that was picked to be rich in hits.

SMILES | HUVEC inhibit | PTEN del growth | Fibroblast inh | HCT116 bCat-KO | H69AR growth 86K
O=C(NCCNC(=O)c1cc(OCC(F)(F)F)ccc1OCC(F)(F)F)Nc1ccc(Cl)cc1 | . | 9.7 | . | 5.4* | .
CCOc1cc2nc(-c3ccc(OC)c(OC)c3)nc(N3CCOCC3)c2cc1OC | 6.9* | 29.0 | 66.1 | 30.9 | 33.0*
CC(=O)Nc1ccc(/C=N/Nc2nc3ccccc3[nH]2)cc1 | . | 35.6 | . | 15.6 | .
COC(=O)c1ccc(NC(=O)CSC2=NC(=O)C(c3ccccc3)C(=O)N2)cc1 (stereo not drawn) | . | 104.8 | . | 96.0 | .
CC1(C)CC(=O)C2=C(C1)N(Cc1ccccc1)C(=O)C2(NC(=O)C(C)(C)C)C(F)(F)F (stereo not drawn) | 96.8 | 90.6 | 92.5 | 94.5 | 93.0
CCOC(=O)C1CCN(C(=O)Cn2cc(C(=O)C3CC3)c3ccccc32)CC1 | 83.9 | 97.3 | 82.2 | 89.4 | 39.8*
O=C(Cc1cccs1)N/N=C/C(Br)=C/c1ccccc1 | . | 61.5 | . | 75.9 | .
COC(=O)[C@@H]1CC[C@H](C)[C@@H](c2ccc(C)cc2)N1C(=O)c1ccc(/C=N/OCC[C@@H]2C=C[C@H](OC(C)=O)[C@@H](COC(C)=O)O2)cc1 | . | 70.8 | . | 74.1 | .
c1cc2c3c(cccc3c1)C(N1CCN(C3=Nc4cccc5cccc3c45)CC1)=N2 | 84.7 | . | 91.5 | . | 7.7*
CCCC/C(C)=N\NC(=O)CNS(=O)(=O)c1ccc([N+](=O)[O-])cc1 | . | 0.4* | . | 0.5* | .
CCc1nc(Nc2ccncc2)c2oc3ccccc3c2n1 | 99.0 | 1.7* | 58.1 | 2.0* | 96.8
CCOC(=O)C1CCCN(C(=O)c2ccc(C)cc2O)C1 (stereo not drawn) | . | 85.0 | . | 79.8 | .
O=C(CC(SCc1ccco1)c1ccc(O)cc1)c1cccs1 (stereo not drawn) | 73.7 | 20.3 | 86.1 | 11.1 | 13.0*
Cc1cccc(NC(=O)C2CCCN(S(=O)(=O)c3c(C)nn(C)c3C)C2)n1 (stereo not drawn) | 96.3 | 81.6 | 85.3 | 78.4 | 38.5*
COc1cc(NC(=S)NCCCN2CCOCC2)cc(OC)c1 | . | 91.3 | . | 95.1 | .
CC1=NOC(=O)/C1=C/c1ccc(-c2ccc(Cl)cc2)o1 | 55.9 | 16.0 | 8.7* | 18.0 | 2.5*
CCCc1nc2sc3c(SCC(=O)NCc4ccco4)ncnc3c2c2c1CCC2 | 57.8 | 27.3 | 94.9 | 30.3 | 8.6*
CCCCCC(=O)Nc1sc(C)c(C)c1C#N | . | 71.8 | . | 72.7 | .
COc1ccc(/C=C/C(=O)NCCCc2ccccc2)cc1 | . | 95.4 | . | 98.0 | .
O=C(/C=C/c1ccccc1Cl)c1ccc[nH]1 | . | 26.7 | . | 32.7 | .
CCN1CNC(=S)N(Cc2ccccc2)C1 | . | 87.8 | . | 83.2 | .
COc1ccc(-c2coc3cc4oc(=O)cc(C)c4cc23)cc1F | . | 29.0 | . | 31.6 | .
CCOC(=O)c1sc2nc(C(C)C)c3c(c2c1N)CC(C)(C)OC3 | 64.1 | 16.9 | 47.6* | 19.0 | 50.5
Cc1ccc(SCCOCCN2CCc3ccccc3C2)cc1 | . | 62.4 | . | 57.9 | .
c1cc2c3c(cccc3c1)NC1(CCCCCC1)N2 | 5.5* | 90.4 | 82.8 | 79.7 | 51.2
SMILES | HUVEC inhibit | PTEN del growth | Fibroblast inh | HCT116 bCat-KO | H69AR growth 86K
COC(=O)c1ccc(-c2nc3ccc(C)cc3o2)cc1 | 65.9 | 9.6 | 97.5 | 11.0 | 26.3*
Cc1cc(C)c2nc(SCC(=O)NCCC3=CCCCC3)cc(C)c2c1 | . | 76.8 | . | 80.4 | .
CCc1ccc2c(c1)C1(NN=C(c3cccc4ccccc34)S1)C(=O)N2 (stereo not drawn) | 35.0 | 10.7 | 34.5* | 10.2 | 18.9*
COC(=O)Cc1c[nH]c2cccc(OCC(O)CN(Cc3ccccc3)C(C)C)c12 (stereo not drawn) | 94.1 | 62.4 | 91.2 | 57.4 | 88.0
CC(C)(C)c1ccc(C(=O)NCC(=O)OCC(=O)c2ccc3c(c2)-c2ccccc2C3)cc1 | . | 93.7 | . | 82.4 | .
C=CCOc1ccccc1/C=c1\sc2nc(=O)c(C)nn2c1=O | 90.1 | 74.0 | 97.5 | 78.1 | 32.9*
COc1cc2c(cc1OC)C(SC)=NC(C)(C)C2 | 84.3 | 11.5 | 92.4 | 2.2* | 94.5
Cc1ccc(Cn2c(=N)n(CC(O)c3ccco3)c3ccccc32)cc1 (stereo not drawn) | 91.6 | 58.4 | 90.0 | 61.9 | 72.8
O=[N+]([O-])c1c(NCCCO)cc(Sc2ccc(Cl)cc2)c2nonc12 | . | 1.2* | . | 1.5* | .
O=C(Oc1ccc([N+](=O)[O-])cc1)c1cncc(Br)c1 | . | 101.0 | . | 95.7 | .
CCOC(=O)c1cc(-c2ccccc2)sc1NC(=O)C(C)OC(=O)c1cccnc1Cl (stereo not drawn) | . | 61.9 | . | 60.6 | .
COc1ccccc1NC(=O)c1oc2ccccc2c1NC(=O)c1cc(OC)c(OC)c(OC)c1 | 40.7 | . | 70.9 | . | 22.1*
CCN1C(=O)/C(=C2\SC(=S)N(CCCOC)C2=O)c2ccccc21 | 67.5 | 77.9 | 97.8 | 67.8 | 31.4*
Cc1ccccc1-n1c(SCC(=O)N/N=C/c2sccc2C)nc2ccccc2c1=O | . | 47.6 | . | 63.0 | .
COC(=O)c1ccc2c(=O)n(Cc3ccc4c(c3)OCO4)c(SCC(=O)N3CCCC3)nc2c1 | 88.4 | . | 118.9 | . | 2.5*
COc1ccc(C2C(C(=O)c3ccccc3)=C(C)Nc3nc4ccccc4n32)c(OC)c1 (stereo not drawn) | . | 53.2 | . | 62.9 | .
COc1ccc(-c2cc(C(=O)NCc3cn(C)nc3C)c3ccccc3n2)cc1OC | . | 83.7 | . | 84.5 | .
COc1ccc(/C=N/Nc2cc(C)nc(-n3nc(C)cc3C)n2)c(OC)c1 | . | 2.4* | . | 2.6* | .
Cc1cccc(OCC(=O)Nc2cc(C)c(C)cc2O)c1 | 89.0 | 100.2 | 105.3 | 89.1 | 83.9
N#CC(=C1CCCC1)c1nc(-c2ccccc2O)cs1 | 80.3 | 61.9 | 88.0 | 67.0 | 28.9*
COc1ccc(N(C(=O)c2ccco2)C(C(=O)NC2CCCCC2)c2cccs2)cc1OC (stereo not drawn) | 115.3 | 101.8 | 103.5 | 103.8 | 83.6
COc1ccc(CCn2c(=S)[nH]c3cc(C(=O)NCc4ccco4)ccc3c2=O)cc1OC | 7.3* | 84.6 | 76.4 | 90.1 | 4.4*
COC(=O)CS(=O)(=O)c1nnc([C@H](Cc2ccccc2)NC(=O)OC(C)(C)C)o1 | 80.1 | 90.8 | 0.9* | 98.0 | 0.3*
Cc1ccc2[nH]c(=O)c(CN(CCCN(C)C)C(=O)Nc3ccc(Cl)cc3)cc2c1 | 61.6 | 16.1 | 63.7 | 15.4 | 3.0*
COc1ccccc1NC(=O)CSCc1nc2ccccc2[nH]1 | . | 86.5 | . | 86.9 | .
